In ChEMBL document CHEMBL1144887, “Indanylidenes. 1. Design and synthesis of (E)-2-(4,6-difluoro-1-indanylidene)acetamide, a potent, centrally acting muscle relaxant with antiinflammatory and analgesic activity” (J Med Chem, 2003):

Experiments:
Assay type in all cases: functional
Mus musculus [1] = species on record: Mus musculus; assay: Ratio of rotarod to Straub-tail activity, which indicates the dose exhibiting muscle relaxant activity versus that producing sedation.
Method in brief: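 Ratio of rotorod ED50 (po) to Straub tail ED50 (po), both measured in mice with oral dosing. Indicates separation between the muscle-relaxant dose and the sedating dose.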

Mus musculus [2] = assay: Sedation caused by oral administration was estimated using rotarod (RR) assay.
Method in brief: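 Mouse rotorod test for sedation, oral dosing, generally at a minimum of three doses with N = 6 animals per dose group.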

Mus musculus [3] = assay: Effective dose required for muscle relaxation by intraperitoneal administration in mouse using Straub-tail (ST) assay; conditions: for ED50: ip
Method in brief: (§1)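 Mouse morphine-induced Straub tail assay, scoring inhibition of sacro-coccygeus dorsalis contraction. Dosed ip or po, generally at a minimum of three doses with N = 6 animals per dose group.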

Mus musculus [4] = assay: Effective dose required for muscle relaxation by oral administration in mouse using Straub-tail (ST) assay.; method in brief: as §1
Rattus norvegicus [5] = assay: Antiinflammatory activity in cells by Carrageenan pleurisy assay by oral administration at 20 mg/kg.
Method in brief: (§2)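 Rat carrageenan pleurisy, 3 h. Single oral dose of 20 mg/kg, with separate read-outs for pleural cell counts and edema as percent inhibition. Each compound tested two or three times; average variation approximately 10%.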

Rattus norvegicus [6] = assay: Antiinflammatory activity in edema by Carrageenan pleurisy assay by oral administration at 20 mg/kg.; method in brief: as §2
Rattus norvegicus [7] = assay: Percent inhibition for analgesic activity by trypsin-induced hyperalgesia assay at 20 mg/kg by oral administration in rats.
Method in brief: (§3)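 Rat trypsin-induced hyperalgesia (mild analgesia). Percent inhibition at a single oral dose of 20 mg/kg. Each compound tested two or three times; average variation approximately 5%.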

Mus musculus [8] = assay: (§4) Percent effect profile muscle relaxation at 100 mg/kg by intraperitoneal administration in mouse using Straub-tail (ST) assay; conditions: ip
Method in brief: (§5)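 Mouse morphine-induced Straub tail assay, scoring inhibition of sacro-coccygeus dorsalis contraction. Single ip dose of 100 mg/kg; percent effect reported. Compounds above 50% inhibition were then tested orally.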

Rattus norvegicus [9] = assay: Percent inhibition for analgesic activity by trypsin-induced hyperalgesia assay at 20 mg/kg by oral administration in rats; method in brief: as §3
Rattus norvegicus [10] = assay: Effective dose required for analgesic activity by trypsin-induced hyperalgesia assay at 20 mg/kg by oral administration in rats
Method in brief: (§6)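 Rat trypsin-induced hyperalgesia (mild analgesia) with oral dosing. ED50 reported in mg/kg po. Each compound tested two or three times; average variation approximately 5%.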

Rattus norvegicus [11] = assay: Antiinflammatory activity in cells using Carrageenan pleurisy assay by oral administration
Method in brief: (§7)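 Rat carrageenan pleurisy, 3 h. Compounds given orally, with separate read-outs for pleural cell counts and edema. ED50 reported in mg/kg po. Each compound tested two or three times; average variation approximately 10%.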

Rattus norvegicus [12] = assay: Antiinflammatory activity in edema by Carrageenan pleurisy assay by oral administration; method in brief: as §7
Mus musculus [13] = assay: as §4; conditions: ip; method in brief: as §5; remark: listed apart in the source
Rattus norvegicus [14] = assay: Antiinflammatory activity in cells by Carrageenan pleurisy assay by oral administration at 20 mg/kg; method in brief: as §2
Rattus norvegicus [15] = assay: Antiinflammatory activity in edema by Carrageenan pleurisy assay by oral administration at 20 mg/kg; method in brief: as §2
[16] = Effective dose required to produce analgesic activity in the adjuvant arthritis hyperalgesia assay by oral administration
[17] = Effective dose required to produce analgesic activity in the phalanges algesia assay by oral administration
[18] = Effective dose required to produce analgesic activity in the trypsin hyperalgesia assay by oral administration; method in brief: as §6

Row | Compound | Ratio (Mus musculus [1]) | ED50 (Mus musculus [2]) [mg/kg] | ED50 (Mus musculus [3]) [mg/kg] | ED50 (Mus musculus [4]) [mg/kg] | inhibition in vivo at 20 mg/kg (Rattus norvegicus [7]) [%] | ED50 (Rattus norvegicus [10]) [mg/kg] | ED50 (Rattus norvegicus [11]) [mg/kg] | ED50 (Rattus norvegicus [12]) [mg/kg] | further results
1 | O=C(/C=C/c1cccc(F)c1)NC1CC1 [CINFLUMIDE] | 1.2 | 189 | 63 | 156 | < 20 | – | – | – | inhibition in vivo at 20 mg/kg (Rattus norvegicus [5]): < 20%; inhibition in vivo at 20 mg/kg (Rattus norvegicus [6]): < 20%
2 | NC(=O)/C=C1\CCc2cc(F)c(F)cc21 | 1.3 | 82 | – | 64 | – | 19 | 13 | 17 | inhibition in vivo at 100 mg/kg (Mus musculus [8]): 100%; inhibition in vivo at 20 mg/kg (Rattus norvegicus [9]): 62%
3 | O=C(/C=C1\CCc2ccccc21)NC1CC1 | 1.6 | 235 | 71 | 150 | – | – | – | – | –
4 | O=C(/C=C1\CCc2ccc(F)cc21)NCc1ccccc1 | – | – | – | – | – | – | 16 | 8 | inhibition in vivo at 100 mg/kg (Mus musculus [13]): 17%; inhibition in vivo at 20 mg/kg (Rattus norvegicus [9]): 8%
5 | CN(C)C(=O)/C=C1\CCc2ccc(F)cc21 | – | – | – | > 100 | 88 | 5 | 16 | 12 | inhibition in vivo at 100 mg/kg (Mus musculus [8]): 100%
6 | CNC(=O)/C=C1\CCc2c(F)cc(F)cc21 | – | – | – | 45 | – | 13 | – | – | inhibition in vivo at 100 mg/kg (Mus musculus [8]): 100%; inhibition in vivo at 20 mg/kg (Rattus norvegicus [9]): 65%
7 | O=C(/C=C1\CCc2c(F)cccc21)NC1CC1 | – | – | – | 126 | – | – | – | – | inhibition in vivo at 100 mg/kg (Mus musculus [8]): 100%; inhibition in vivo at 20 mg/kg (Rattus norvegicus [14]): 29%; inhibition in vivo at 20 mg/kg (Rattus norvegicus [15]): 18%
8 | O=C(/C=C1\CCc2ccc(F)cc21)NC1CCCC1 | – | – | – | – | – | – | 14 | 11 | inhibition in vivo at 100 mg/kg (Mus musculus [13]): 0%; inhibition in vivo at 20 mg/kg (Rattus norvegicus [9]): 6%
9 | NC(=O)/C=C1\CCc2ccc(F)cc21 | 1.6 | 90 | 22 | 56 | 14 | 16 | 21 | 20 | inhibition in vivo at 20 mg/kg (Rattus norvegicus [9]): 60%
10 | Cc1cccc2c1CC/C2=C\C(N)=O | – | – | – | > 100 | 25 | – | – | – | Inhibition (Mus musculus [3]): 100%; inhibition in vivo at 20 mg/kg (Rattus norvegicus [5]): 15%; inhibition in vivo at 20 mg/kg (Rattus norvegicus [6]): 13%
11 | NC(=O)/C=C1\CCc2ccc(Cl)cc21 | 2 | 221 | 40 | 98 | – | – | 27 | 33 | –
12 | NC(=O)/C=C1/CCc2ccccc21 | – | – | 44 | – | – | – | – | – | –
13 | COc1ccc2c3c1O[C@H]1[C@@H](O)C=C[C@H]4[C@@H](C2)N(C)CC[C@@]341 [CODEINE] | – | – | – | – | – | – | – | – | ED50 [16]: 25 mg/kg; ED50 [17]: 27 mg/kg; ED50 [18]: 33 mg/kg
14 | CNC(=O)/C=C1\CCc2cc(F)c(F)cc21 | – | – | – | 96 | 100 | 9 | 18 | 11 | inhibition in vivo at 100 mg/kg (Mus musculus [8]): 100%
15 | C/C(=C\C(=O)NC1CC1)c1cccc(F)c1 | 0.6 | 71 | 46 | 122 | – | – | – | – | –
16 | O=C(/C=C1\CCc2ccc(F)cc21)Nc1ccccc1 | – | – | – | – | – | – | 8 | – | inhibition in vivo at 100 mg/kg (Mus musculus [13]): 83%
17 | NC(=O)/C=C1\CCc2cc(F)cc(F)c21 | 1.8 | 81 | – | 44 | 93 | 10 | – | – | inhibition in vivo at 100 mg/kg (Mus musculus [13]): 100%; inhibition in vivo at 20 mg/kg (Rattus norvegicus [5]): 54%; inhibition in vivo at 20 mg/kg (Rattus norvegicus [6]): 55%
